From article PMC4254850 (Clinical cancer research : an official journal of the …, 2014)
“Also recorded” adds a separate entry of the source.

Columns and labels:
[1] = Phase I dose escalation: MTD, DLTs and toxicities; type: in vivo, human
Method in brief: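 Open-label, four-centre, 3+3 escalation in metastatic solid-tumour patients. Test compound taken orally from 2 mg, QD (2–96 mg) then BID (48–72 mg), in continuous 4-week cycles after a single-dose run-in with 5–7 day washout. Toxicities graded by CTCAE v4.03. DLTs assessed over run-in plus first cycle. MTD: highest level with ≤1 of 6 patients showing DLT. Descriptive statistics.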

[2] = system: class III PI3K; conditions: cited from earlier work
[3] = system: mammalian target of rapamycin (mTOR); conditions: cited from earlier work
[4] = system: human cancer cell lines with alterations in the PI3K pathway; conditions: in vitro; cited from earlier work
[5] = Plasma pharmacokinetics, LC/MS/MS, non-compartmental analysis; type: in vivo, human; conditions: for AUC(0-t) / Cmax / half-life: human, plasma, po

With CS(=O)(=O)N1CCc2c(-c3cnc(N)nc3)nc(N3CCOCC3)nc21 [CH5132799] the “Treatment-related fatigue, number (%) of patients” value ([1]; all dose levels, Total (n=38)) was 11 (29%), the “Treatment-related hyperglycemia, number (%) of patients” value ([1]; all dose levels, Total (n=38)) was 5 (13%) and the “Treatment-related nausea, number (%) of patients” value ([1]; all dose levels, Total (n=38)) was 12 (32%). For the same molecule, the “Treatment-related rash, number (%) of patients” value ([1]; all dose levels, Total (n=38)) was 9 (24%), the “Treatment-related stomatitis, number (%) of patients” value ([1]; all dose levels, Total (n=38)) was 11 (29%) and the “Treatment-related vomiting, number (%) of patients” value ([1]; all dose levels, Total (n=38)) was 6 (16%). For the same molecule, the “Patients with DLTs” value ([1]; all evaluable patients, run-in period and first cycle) was “five of 38”, the Diabetic ketoacidosis ([1]; all patients) was “No episodes of diabetic ketoacidosis” and the Drug-related deaths ([1]; all patients) was “No drug-related deaths”. For the same molecule, the “Grade of most drug-related adverse events” value ([1]; all patients) was “grade 1/2”, the “Patients with drug-related diarrhea” value ([1]; all patients) was 34% and the “Patients with drug-related nausea” value ([1]; all patients) was 32%. The “Patients with fatigue (most common AEs)” value ([1]; all patients) was 29%, the “Patients with nausea (most common AEs)” value ([1]; all patients) was 32% and the “Patients with rash (most common AEs)” value ([1]; all patients) was 24%. For the same molecule, the “Inhibitory activity against class III PI3K” value [2] was “no inhibitory activity”, the “Inhibitory activity against mTOR” value [3] was “no inhibitory activity” and the Antiproliferative effect [4] was “strong antiproliferative effect”. The Accumulation ratio ([5]; 2mg (QD), AUC0-24h repeat dose / single dose, mean, n=3) was 0.912(3), the Accumulation ratio ([5]; 4 mg (QD), AUC0-24h repeat dose / single dose, mean, n=3) was 1.54(3) and the Accumulation ratio ([5]; 8 mg (QD), AUC0-24h repeat dose / single dose, mean, n=2) was 1.22(2). The Accumulation ratio ([5]; 16 mg (QD), AUC0-24h repeat dose / single dose, n=1) was 0.972(1), the Accumulation ratio ([5]; 32 mg (QD), AUC0-24h repeat dose / single dose, mean, n=2) was 1.57(2) and the Accumulation ratio ([5]; 48 mg (BID), AUC0-12h repeat dose / single dose, mean, n=2) was 1.10(2). The Accumulation ratio ([5]; 56 mg (BID), AUC0-12h repeat dose / single dose, mean, n=2) was 1.72(2), the Accumulation ratio ([5]; 56 mg (QD), AUC0-24h repeat dose / single dose, mean, n=3) was 1.07(3) and the Accumulation ratio ([5]; 72 mg (BID), AUC0-12h repeat dose / single dose, n=1) was 2.25(1). For the same molecule, the Accumulation ratio ([5]; 96 mg (QD), AUC0-24h repeat dose / single dose, mean, n=3) was 0.640(3), the “AUC at doses above the dose-proportional range” value ([5]; doses above 56 mg QD) was “no further increase in AUC; also recorded: no significant increments in AUC” and the AUC(0-t) ([5]; 2 mg, AUC0-24h, 2mg (QD), repeat dose, mean, n=3) was 48.8 ng·h/mL. The AUC(0-t) ([5]; 2 mg, AUClast, 2mg (QD), single dose, mean, n=3, AUClast = AUC0-72h) was 53 ng·h/mL, the Cmax ([5]; 2 mg, 2mg (QD), repeat dose, mean, n=3) was 9.92 ng/mL and the Cmax ([5]; 2 mg, 2mg (QD), single dose, mean, n=3) was 10 ng/mL. It also gave a half-life ([5]; 2 mg, t1/2, 2mg (QD), single dose, mean, n=3) of 7.52 h, an AUC(0-t) ([5]; 4 mg, AUC0-24h, 4 mg (QD), repeat dose, mean, n=3) of 167 ng·h/mL and an AUC(0-t) ([5]; 4 mg, AUClast, 4 mg (QD), single dose, mean, n=3, AUClast = AUC0-72h) of 112 ng·h/mL. It also gave a Cmax ([5]; 4 mg, 4 mg (QD), repeat dose, mean, n=3) of 22.5 ng/mL, a Cmax ([5]; 4 mg, 4 mg (QD), single dose, mean, n=3) of 17.2 ng/mL and a half-life ([5]; 4 mg, t1/2, 4 mg (QD), single dose, mean, n=3) of 8.3 h. For the same molecule, the AUC(0-t) ([5]; 8 mg, AUC0-24h, 8 mg (QD), repeat dose, mean, n=2) was 159 ng·h/mL, the AUC(0-t) ([5]; 8 mg, AUClast, 8 mg (QD), single dose, mean, n=3, AUClast = AUC0-72h) was 133 ng·h/mL and the Cmax ([5]; 8 mg, 8 mg (QD), repeat dose, mean, n=2) was 46.3 ng/mL. The Cmax ([5]; 8 mg, 8 mg (QD), single dose, mean, n=3) was 41.1 ng/mL, the half-life ([5]; 8 mg, t1/2, 8 mg (QD), single dose, mean, n=3) was 23.7 h and the AUC(0-t) ([5]; 16 mg, AUC0-24h, 16 mg (QD), repeat dose, mean, n=2) was 621 ng·h/mL. The AUC(0-t) ([5]; 16 mg, AUClast, 16 mg (QD), single dose, n=1, AUClast = AUC0-72h) was 883 ng·h/mL, the Cmax ([5]; 16 mg, 16 mg (QD), repeat dose, mean, n=3) was 100 ng/mL and the Cmax ([5]; 16 mg, 16 mg (QD), single dose, n=1) was 113 ng/mL. For the same molecule, the half-life ([5]; 16 mg, t1/2, 16 mg (QD), single dose, n=1) was 13.7 h, the AUC(0-t) ([5]; 32 mg, AUC0-24h, 32 mg (QD), repeat dose, mean, n=2) was 1740 ng·h/mL and the AUC(0-t) ([5]; 32 mg, AUClast, 32 mg (QD), single dose, mean, n=4, AUClast = AUC0-72h) was 859 ng·h/mL. It also gave a Cmax ([5]; 32 mg, 32 mg (QD), repeat dose, mean, n=3) of 345 ng/mL, a Cmax ([5]; 32 mg, 32 mg (QD), single dose, mean, n=4) of 165 ng/mL and a half-life ([5]; 32 mg, t1/2, 32 mg (QD), single dose, mean, n=4) of 12.2 h. The half-life ([5]; 48 mg) was 10.2 h, the AUC(0-t) ([5]; 48 mg, AUC0-24h, 48 mg (BID) = MTD, repeat dose (steady state), mean, n=5, calculated based on data from 0 to 12 hours (AUC0-12h)) was 1550 ng·h/mL and the AUC(0-t) ([5]; 48 mg, AUClast, 48 mg (BID) = MTD, single dose, mean, n=4, AUClast = AUC0-72h) was 1270 ng·h/mL. It also gave a Cmax ([5]; 48 mg, 48 mg (BID) = MTD, repeat dose (steady state), mean, n=5) of 175 ng/mL, a Cmax ([5]; 48 mg, 48 mg (BID) = MTD, single dose, mean, n=5) of 172 ng/mL and an AUC(0-t) ([5]; 56 mg, AUC0-24h, 56 mg (BID), repeat dose, mean, n=2, calculated based on data from 0 to 12 hours (AUC0-12h)) of 5940 ng·h/mL. For the same molecule, the AUC(0-t) ([5]; 56 mg, AUC0-24h, 56 mg (QD), repeat dose, mean, n=3) was 748 ng·h/mL, the AUC(0-t) ([5]; 56 mg, AUClast, 56 mg (BID), single dose, mean, n=5, AUClast = AUC0-72h) was 3030 ng·h/mL and the AUC(0-t) ([5]; 56 mg, AUClast, 56 mg (QD), single dose, mean, n=3, AUClast = AUC0-72h) was 969 ng·h/mL. The Cmax ([5]; 56 mg, 56 mg (BID), repeat dose, mean, n=3) was 331 ng/mL, the Cmax ([5]; 56 mg, 56 mg (BID), single dose, mean, n=5) was 428 ng/mL and the Cmax ([5]; 56 mg, 56 mg (QD), repeat dose, mean, n=3) was 184 ng/mL. For the same molecule, the Cmax ([5]; 56 mg, 56 mg (QD), single dose, mean, n=3) was 163 ng/mL, the half-life ([5]; 56 mg, t1/2, 56 mg (BID), single dose, mean, n=5) was 16.3 h and the half-life ([5]; 56 mg, t1/2, 56 mg (QD), single dose, mean, n=3) was 14.5 h. The AUC(0-t) ([5]; 72 mg, AUC0-24h, 72 mg (BID), repeat dose, n=1, calculated based on data from 0 to 12 hours (AUC0-12h)) was 5580 ng·h/mL, the AUC(0-t) ([5]; 72 mg, AUClast, 72 mg (BID), single dose, mean, n=3, AUClast = AUC0-72h) was 2480 ng·h/mL and the Cmax ([5]; 72 mg, 72 mg (BID), repeat dose, n=1) was 631 ng/mL. It also gave a Cmax ([5]; 72 mg, 72 mg (BID), single dose, mean, n=3) of 265 ng/mL, a half-life ([5]; 72 mg, t1/2, 72 mg (BID), single dose, mean, n=3) of 18.3 h and an AUC(0-t) ([5]; 96 mg, AUC0-24h, 96 mg (QD), repeat dose, mean, n=3) of 691 ng·h/mL. The AUC(0-t) ([5]; 96 mg, AUClast, 96 mg (QD), single dose, mean, n=4, AUClast = AUC0-72h) was 1650 ng·h/mL, the Cmax ([5]; 96 mg, 96 mg (QD), repeat dose, mean, n=3) was 103 ng/mL and the Cmax ([5]; 96 mg, 96 mg (QD), single dose, mean, n=4) was 206 ng/mL. For the same molecule, the half-life ([5]; 96 mg, t1/2, 96 mg (QD), single dose, mean, n=3) was 23.2 h and the “Dose range with dose proportionality of AUC” value ([5]; oral) was 2 to 56 mg.
